Compounds with a hit are over-represented: about 3.5% of the library has one in this group of screens.
RGS4 inh: RGS4 inhibitors, primary screen, cell-based, HEK293 M3R inducible RGS4, calcium flux. Fluo-4 calcium flux; hits give high values; triggered by carbachol at its EC20. B-score at 10 µM. actives 0.45% (n = 310,000);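 active = B-score, a plate-corrected calcium signal, over three deviations above library mean, with baseline fluorescence within five deviations of library mean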;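 note: RGS4 expression induced by doxycycline in cells with stable M3 receptor; B-score is computed from the integrated fluorescence ratio over baseline after carbachol; higher B-score means a larger calcium signal and so more RGS4 inhibition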
Target sequence (P49798 whole entry, looked up): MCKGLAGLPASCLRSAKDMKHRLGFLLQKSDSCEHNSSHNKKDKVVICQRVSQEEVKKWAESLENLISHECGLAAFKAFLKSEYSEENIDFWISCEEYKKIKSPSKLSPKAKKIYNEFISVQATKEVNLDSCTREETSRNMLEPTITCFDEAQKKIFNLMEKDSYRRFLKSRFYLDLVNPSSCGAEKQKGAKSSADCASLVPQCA
MrgX1 ag: agonists of human MrgX1 receptor, primary screen, HEK293 cells, Fluo-4 calcium flux; Mas-related G-protein coupled receptor member X1 (Homo sapiens), Q96LB2; Fluo-4 calcium fluorescence, agonist mode; hits give high values; B-score at 10 µM; actives 0.44% (n = 310,000); AID 588627, 2011;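 active = calcium response B-score plate-corrected fluorescence ratio at least 3 library SD, with starting fluorescence B-score inside 5 SD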
Target sequence (Q96LB2 whole entry, looked up): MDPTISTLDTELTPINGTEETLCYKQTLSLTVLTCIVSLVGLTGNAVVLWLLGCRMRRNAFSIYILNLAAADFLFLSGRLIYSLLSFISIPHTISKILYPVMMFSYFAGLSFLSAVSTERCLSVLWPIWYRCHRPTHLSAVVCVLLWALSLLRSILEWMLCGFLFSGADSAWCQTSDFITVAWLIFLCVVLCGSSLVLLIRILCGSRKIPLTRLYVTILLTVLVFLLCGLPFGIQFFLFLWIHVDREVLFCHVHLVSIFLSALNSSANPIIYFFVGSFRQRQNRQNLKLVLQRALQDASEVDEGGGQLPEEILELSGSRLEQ
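Assay system: MrgX1-expressing HEK293 cells / Amount: fifteen thousand cells per well / Doses: test compound in the initial addition of three / Timing: cells plated overnight, dye loaded 0.5 h 37 °C, 0.5 h room temperature / Technique: kinetic calcium dye fluorescence, Fluo-4 NW / Control set: positive and negative controls per plate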
RGS4 pot: RGS4 potentiators or activators, primary screen, cell-based, HEK293 M3R inducible RGS4, calcium flux; actives 0.92% (n = 310,000); AID 463111, 2010; B-score at 10 µM; carbachol calcium flux Fluo4; hits give low values;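 active = B-score of the integrated calcium signal more than 4 SD below the library mean, with starting fluorescence not abnormally high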;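 note: negative B-score means reduced calcium response which marks RGS4 activation or potentiation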
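Reagent: ECmax carbachol challenge; Test system: M3R-expressing HEK293 line, RGS4 induced by doxycycline; Schedule: overnight RGS4 induction, 30 min dye load 37 °C, 20 min compound RT; Detection: calcium dye Fluo4 fluorescence; Read-out: Agonist-evoked peak-minus-minimum fluorescence over baseline, integrated ratio, B score.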
MrgX1 antagonist: antagonists of human MrgX1 receptor, primary screen, HEK293 cells, Fluo-4 calcium flux | Mas-related G-protein coupled receptor member X1 (Homo sapiens), Q96LB2 | BAM8-22 antagonism; hits give low values | B-score at 10 µM | actives 1.3% (n = 310,000) | AID 588676, 2011;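 active = calcium-response B-score plate-corrected more than 3 library SD below zero, starting fluorescence within 5 deviations, no agonist response on first addition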;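 note: peak minus trough fluorescence over baseline after final BAM8-22 challenge near maximal dose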
MrgX1 PAM: positive allosteric modulators of MrgX1, primary screen, HEK293 cells, Fluo-4 calcium flux. Mas-related G-protein coupled receptor member X1 (Homo sapiens), Q96LB2. FDSS; hits give high values. B-score at 10 µM. actives 0.63% (n = 310,000). AID 588675, 2011;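 active = plate-corrected calcium response at least 3 library SD above typical, normal starting fluorescence, not activating the receptor alone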;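 note: compound read alongside a low EC10 to EC30 dose of BAM8-22 agonist; peak minus trough fluorescence over baseline measured at the second addition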
An asterisk follows results filed as active; i = inactive.

SMILES | RGS4 inh | MrgX1 ag | RGS4 pot | MrgX1 antagonist | MrgX1 PAM
CCCCNC(=S)N(C)/N=C/c1sc(N2CCCCC2)nc1-c1cccs1 | i | i | i | -8.71* | i
Cn1nc(C(F)(F)F)c(-c2ccc(F)cc2)c1NC(=O)Nc1ccc(F)cc1 | i | i | i | -5.36* | i
CCCCc1ccc(/C=C2\C(=O)c3ccccc3C(O)=C2C(=O)OCC)cc1 | i | i | i | -10.1* | i
O=[N+]([O-])c1ccc(O)c(-c2cc(C(F)(F)F)nc(-c3ccccc3)n2)c1 | i | i | i | -5.62* | i
CC(C)n1c(=O)n(CC(=O)NCC2CCCO2)c(=O)c2c3c(sc21)COC(C)(C)C3 (stereo unspecified) | i | i | i | i | i
COc1cc(C=O)ccc1OCCOCCOc1ccc(Cl)cc1 | i | i | i | i | i
O=C(C1CCC(Cn2c(=S)[nH]c3ccccc3c2=O)CC1)N1CCN(c2ccccc2)CC1 (stereo unspecified) | 5.42* | i | i | i | i
O=C(/C=C/c1ccc(Cl)cc1)NC1CC2CCC1C2 (stereo unspecified) | i | i | i | i | 7.18*
CC(OC(=O)c1cccc([N+](=O)[O-])c1)C(=O)NCc1ccc2c(c1)OCO2 (stereo unspecified) | i | i | i | -5.9* | i
O=c1[nH]c(C2CCN(S(=O)(=O)c3ccc(C(F)(F)F)cc3)CC2)nc2c1nnn2Cc1ccccc1 | i | i | i | i | i
O=C(NNc1c2ccccc2nc2ccccc12)c1ccccc1O | i | i | i | i | i
CCC(C)N(CCNC(=O)CC1Oc2ccc(C)cc2NC1=O)C1CCCCC1 (stereo unspecified) | i | i | -7.33* | i | i
CCN(CC)CCOC(=O)c1ccccc1Br | i | i | i | i | i
NCCSC1CC(=O)N(c2ccc(Cl)c(Cl)c2)C1=O (stereo unspecified) | i | i | i | i | i
COc1c(CC=C(C)C)cc(C2CC(=O)c3c(O)cc(O)cc3O2)c(CC=C(C)C)c1O (stereo unspecified) | i | i | -7.63* | i | i
CC1(C(=O)N2CC3(CC(c4ccccc4)=NO3)C[C@H]2C(=O)NCC(N)=O)CC1 (stereo partly specified) | i | i | i | -5.6* | i
NC(=S)N/N=C\c1ccccc1OCc1ccccc1 | i | i | i | -8.74* | i
Nn1cnc2c(c1=O)C1(CCCCC1)Cc1ccccc1-2 | i | i | i | i | i
COc1ccc(CN2[C@@H](CC(C)=O)c3ccc(/C=C/C(C)=O)cc3S2(=O)=O)cc1 | i | i | i | i | i
C/C(=N\NC(=S)NCCc1ccccc1)c1ccc(O)cc1O | i | i | i | i | i
CN(C)/C=C1\SC(=S)N(c2ccc(Br)cc2)C1=O | i | i | i | -4.89* | i
Cc1ccc(Oc2nccc(-c3ccc(Cl)cc3)n2)cc1 | i | i | i | i | i
CCOC(=O)c1cnc(-c2ccccc2)nc1N(C)C | i | i | i | i | i
FC(F)(F)Oc1ccc(NC(=S)Nc2ccc(OC(F)(F)F)cc2)cc1 | i | i | i | i | i
CCc1ccccc1S(=O)(=O)Cc1ccc(C(=O)N2CCN(c3ccccc3OC)CC2)o1 | i | i | -7.68* | i | i
SMILES | RGS4 inh | MrgX1 ag | RGS4 pot | MrgX1 antagonist | MrgX1 PAM
COc1ccc(C(=O)Nc2nc3cc4c(cc3s2)OCCO4)c(OC)c1 | i | i | i | i | i
CC(=O)N1CCN(c2ccc(C(N)=O)cc2[N+](=O)[O-])CC1 | i | i | i | i | i
Cc1ccc(C(=O)/C=C/Nc2cccc([N+](=O)[O-])c2)o1 | i | i | i | i | i
CCCOc1ccc(C2C(C(=O)c3ccco3)=C(O)C(=O)N2CCCn2ccnc2)cc1 (stereo unspecified) | i | i | i | -7.47* | i
CCN(CC)S(=O)(=O)c1ccc(C2=NOC3(C2)N(C)c2ccccc2C3(C)C)cc1 (stereo unspecified) | i | i | -8.42* | i | i
Cc1ccc(-c2nnn(CC(=O)N3CCN(c4ccccc4)CC3)n2)o1 | i | i | -7.58* | i | i
CN(C)C(=O)CSc1nnc(-c2ccc(S(=O)(=O)N3CCCC3)cc2)n1C | i | i | i | i | i
O=C(Nc1ccon1)c1ccc(Cl)s1 | i | i | i | i | i
CC(=O)c1cc(NC(=O)c2ccc(Cl)cc2)c(=O)oc1/C=C/N(C)C | i | 37.6* | i | i | i
O=C(Nc1ccc2c(c1)OCO2)c1cc(-c2cccnc2)nc2ccccc12 | i | i | i | i | i
CCOC(=O)C1CCCN(C(=O)c2cn(-c3ccccc3)nc2-c2cccnc2)C1 (stereo unspecified) | i | i | i | i | i
CCn1c2ccccc2c2cc(NC(=O)c3coc(=O)c(Br)c3)ccc21 | i | i | i | i | i
CC1(C)Cc2c(ccc3ccccc23)C(NNC(=O)c2cccnc2)=N1 | i | i | i | i | i
Cc1ccc(NC(=O)/C(C#N)=C/c2ccc(C)s2)c(C)c1 | i | i | i | -4.7* | i
CCCc1cc(C(=O)Nc2ccc(C(=O)c3ccc(F)cc3)cc2)n(C)n1 | i | i | i | -6.88* | i
CCOC(=O)N1CCN(C(=S)NC(=O)/C=C/c2ccc(C)cc2)CC1 | i | i | i | i | i
CSCCC(NC(=O)c1ccco1)C(=O)OCc1cc([N+](=O)[O-])cc2c1OCOC2 (stereo unspecified) | i | 28.4* | i | i | i
Cc1ccccc1S(=O)(=O)Cc1ccc(C(=O)N2CCN(c3cccc(C)c3C)CC2)o1 | i | i | -7.23* | i | i
O=C(Nc1ccc(Cl)c(Cl)c1)c1cccnc1 | i | i | i | i | i
Cc1cc(Cl)c(S(=O)(=O)N/N=C/c2ccc3c(c2)OCO3)c(Cl)c1 | i | i | -8.21* | i | i

Bioassay records from PubChem.
